Data set [1] can be described thus: Cytotoxicity against human K562/A02 cells assessed as cell viability at 1.0 uM after 48 hrs by MTT assay (reference value: >99%). The following applies: read-out: Activity. Format: cell-based. Background: Formazan colour is commonly taken as a measure of viable cells.
For data set [2], the species on record is Homo sapiens. As to the kind of experiment: Inhibition of P-gp in human K562/A02 cells assessed as potentiation of doxorubicin-induced cytotoxicity by measuring fold reduction in doxorubicin IC50 at 1.0 uM after 48 hrs by MTT assay relative to doxorubicin alone. Format: cell-based. The procedure, abridged:
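K562/A02 cells (1×10^4 cells per well) were exposed to a DOX concentration series, alone or with modulator at 1.0 μM, for 48 h. Viability was read by MTT at 490 nm. Reversal fold = DOX IC50 without inhibitor / DOX IC50 with inhibitor, mean ± SD of three tests.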

The nature of data set [3]: Cytotoxicity against human K562 cells assessed as cell viability at 1.0 uM after 48 hrs by MTT assay (reference value: >99%). Format: cell-based. The following applies: read-out: Activity.
Data set [4] is filed under the species Homo sapiens. The data set can be described thus: Inhibition of P-gp in human K562/A02 cells assessed as accumulation of doxorubicin at 0.1 uM to 5.0 uM after 150 mins by fluorescence spectrophotometric analysis. Format: cell-based. The method, boiled down: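 K562/A02 cells (4×10^5) were incubated 150 min at 37 °C with 20.0 μM DOX plus modulator at various concentrations, with 0.1% DMSO as negative control. Cells were washed with cold PBS and lysed in HCl/Triton X-100/isopropanol. DOX fluorescence was read at ex 460 / em 587 nm. Mean ± SD, n = 3.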

Data set [5] has as its system Rattus norvegicus. The data set can be described thus: Effect on plasma concentration of doxorubicin in Sprague-Dawley rat at 5 mg/kg, iv co-administered with doxorubicin measured after 8 hrs by LC-MS/MS analysis. Format: ADME, organism-based. The settings on record: in vivo. The procedure, abridged:
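Male SD rats received DOX 10 mg/kg i.v. alone or with modulator 5 mg/kg i.v. Orbital blood was taken at 5 min to 8 h. Plasma DOX was measured by LC-MS/MS with DNR (0.5 μg/mL) as internal standard. Mean ± SD, n = 3.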

The species entered for data set [6] is Homo sapiens. As to the kind of experiment: Inhibition of ATPase activity in human P-gp membrane fraction at 0.5 uM in presence of ATP after 1 hr by luciferase […]. The class given is cell membranes. The procedure, abridged: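 Human P-gp membrane fraction (~25 μg) was incubated with compound at 0.5, 5.0 or 50.0 μM in 0.5% DMSO, with a 100 μM sodium vanadate reference. Reaction was started with 5.0 mM MgATP, 1 h at 37 °C. Remaining ATP was read by luciferase luminescence after 20 min at room temperature, relative to vanadate. n = 3.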
(In general: Reporter assays use an easily measured gene product as a stand-in for the process of interest.)

For data set [7], the species on record is Homo sapiens. The data set can be described thus: Inhibition of P-gp mediated efflux in human K562/A02 cells assessed as intracellular Rh123 accumulation at 1.0 uM measure up to 90 mins by flow cytometric analysis. Format: cell-based. The method, boiled down:
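K562/A02 cells were loaded with 5 μM Rh123 for 90 min at 37 °C and washed three times. They were then incubated with or without modulator at 37 °C for 5, 10, 25, 30, 60 and 90 min. Retained Rh123 MFI per 10000 cells was measured by flow cytometry. 0.1% DMSO negative control, n = 3.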
Background: In flow cytometry, cells or beads pass a laser one at a time.

Data set [8] in a line: Inhibition of CYP3A4 in rat liver microsomes assessed as decrease in 6beta-OH testosterone levels using testosterone as substrate by HPLC analysis. Format: ADME. The procedure, abridged:
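Rat liver microsomes were isolated by differential centrifugation, with protein measured by Bradford assay. They were incubated with testosterone, without or with inhibitor at 2.5, 5.0, 10.0, 20.0 and 40.0 μM; ketoconazole was the reference inhibitor. 6β-OH testosterone was quantified by C18 reverse-phase HPLC (water/acetonitrile gradient, 35 °C, 1.0 mL/min, UV 254 nm). Mean ± SD, three independent experiments.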

A short description of data set [9]: Cytotoxicity against human K562/A02 cells assessed as cell viability at 5.0 uM after 48 hrs by MTT assay (reference value: >99%). The class given is cell-based. The following applies: read-out: Activity.
The species named for data set [10] is Homo sapiens. The following applies: 5 uM.
Data set [11] in a line: in vitro. The settings on record: human, K562 cells.
The species entered for data set [12] is Homo sapiens. The settings on record: 5 uM. The source holds these as a separate data set.
For data set [13], the species on record is Homo sapiens. The following applies: 5.0 uM.
Data set [14] relates to K562/A02. The data set can be described thus: Antiproliferative activity against human K562/A02 cells assessed as cell viability at 5.0 uM after 48 hrs by MTT assay (reference value: >99%). Format: functional. The settings on record: K562/A02, 48 h, read-out: Activity.
Data set [15] in a line: Selective ratio of IC50 for human K562/A02 cells to IC50 for human K562 cells. Format: functional.
Data set [16] relates to K562. As to the kind of experiment: Antiproliferative activity against human K562 cells assessed as cell viability at 5.0 uM after 48 hrs by MTT assay (reference value: >99%). The settings on record: K562, 48 h, read-out: Activity. Format: functional.
In data set [17] the test system is K562. The data set can be described thus: Cytotoxicity against human K562 cells assessed as reduction in cell viability after 48 hrs by MTT assay. The following applies: K562, 48 h. The class given is functional, cell-based. The procedure, abridged:
(§1)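 MTT assay on HUVEC, K562 or K562/A02 cells seeded at 1×10^4 cells per well, using serial compound concentrations. Formazan was dissolved in DMSO and read at 490 nm. IC50 was obtained from log dose–response curves, mean ± SD of three independent tests.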

The subject of data set [18] is K562/A02. The data set can be described thus: Cytotoxicity against human K562/A02 cells assessed as reduction in cell viability after 48 hrs by MTT assay. Format: functional, cell-based. The following applies: K562/A02, 48 h. The procedure, abridged: as §1
Data set [19] concerns HUVEC. As to the kind of experiment: Cytotoxicity against HUVEC assessed as reduction in cell viability after 48 hrs by MTT assay. Format: cell-based. The settings on record: Homo sapiens. The method, boiled down:
as §1

Data set [20] is described as follows: Elimination half life in Sprague-Dawley rat at 10 mg/kg, iv by LC-MS/MS analysis. The following applies: in vivo, read-out: beta t1/2 (converted). Format: ADME, organism-based.

Calls of active or inactive are those of the source. The calls are words filed in the database; no cut-off is given here.

On to `COc1cc2c(cc1OC)CN(CCc1ccc(Nc3nc(-c4cccnc4)nc4ccccc34)cc1)CC2`, for which the values for the viability at 48 h, 1 µM in data set [1] and in data set [3] were 97.9% and greater than 99%, respectively. In [2], the fold change (FC) was 5.9.

As for `COc1ccc(-c2nc(Nc3ccc(CCN4CCc5cc(OC)c(OC)cc5C4)cc3)c3ccccc3n2)cc1OC`, the viability at 48 h, 1 µM in data set [1] is greater than 99%; in [3] it was 95.1%. Besides, the fold change (FC) in [2] was determined as 17.2.

In the case of `COc1cc2c(cc1OC)CN(CCc1ccc(Nc3nc(-c4ccc(F)cc4)nc4ccccc34)cc1)CC2`, the viability at 48 h, 1 µM in data set [1] and in [3] was greater than 99% throughout. The fold change (FC) in data set [2] stood at 3.3.

For `COc1cc2c(cc1OC)CN(CCc1ccc(Nc3nc(-c4ccc(Cl)cc4)nc4ccccc34)cc1)CC2`, the viability at 48 h, 1 µM in data set [1] and in [3] was greater than 99% throughout. Further, the fold change (FC) in data set [2] was found to be 6.

Take `COc1cc2c(cc1OC)CN(CCc1ccc(Nc3nc(-c4ccccc4)nc4ccccc34)cc1)CC2`: the viability at 48 h, 1 µM in [1] is greater than 99%; in [3], 98.7%. The fold change (FC) in data set [2] turned out to be 7.7.

For the compound `COc1cc2c(cc1OC)CN(CCc1ccc(Nc3nc(-c4cccc([N+](=O)[O-])c4)nc4ccccc34)cc1)CC2`, the viability at 48 h, 1 µM in data set [1] and in [3] was greater than 99% each time. The fold change (FC) in [2] stood at 13.4.

In the case of `COc1ccc(C(=O)Nc2ccccc2C(=O)Nc2ccc(CCN3CCc4cc(OC)c(OC)cc4C3)cc2)cc1OC`, the viability at 48 h, 1 µM in data set [1] is greater than 99%; in data set [3], 97.5%. For the same compound, the inhibition result in data set [4], in data set [6] and in data set [7] was “Active” in each case. For the same compound, the Activity result in [5] is reported as “Non-Toxic”. Besides, in data set [2], the fold change (FC) worked out at 18.6.

Regarding `CC(=O)N1CCN(c2ccc(OCC3COC(Cn4ccnc4)(c4ccc(Cl)cc4Cl)O3)cc2)CC1` (configuration not stated) [KETOCONAZOLE], the “inhibition (INH)” value in data set [8] is given as “Dose-dependent effect”.

In the case of `COc1cc2c(cc1OC)CN(CCc1ccc(Nc3nc(-c4ccccc4)nc4cc(OC)c(OC)cc34)cc1)CC2`, the viability at 48 h, 1 µM is 97.3% in data set [1] and greater than 99% in data set [3]. In data set [2], the fold change (FC) was 10.1.

With `COc1cc2c(cc1OC)CN(CCc1ccc(Nc3nc(-c4ccc(C)cc4)nc4ccccc34)cc1)CC2`, the values for the viability at 48 h, 1 µM in [1] and in [3] were 94.2% and 93.4%, respectively. In data set [2], the fold change (FC) stood at 7.5.

Turning to `COc1cc2c(cc1OC)CN(CCc1ccc(Nc3nc(-c4ccccc4)nc4cc(Cl)ccc34)cc1)CC2`, the values for the viability at 48 h, 1 µM in data set [1] and in data set [3] were 95.3% and greater than 99%, respectively. Also, in data set [2], the fold change (FC) turned out to be 8.2.

In the case of `COc1ccc(CCN(C)CCCC(C#N)(c2ccc(OC)c(OC)c2)C(C)C)cc1OC` (configuration not stated), the viability at 48 h, 5 µM is 88.3% in data set [9] and greater than 99% in [11]. Moreover, the inhibition result in data set [10] is “inactive”. Moreover, the inhibition entry in [12] and in [13] was “Active” throughout. The Activity result in [5] was “Toxic”.

Take `COc1ccc(-c2nc(Nc3ccc(CCN4CCc5cc(OC)c(OC)cc5C4)cc3)c3ccccc3n2)cc1`: the viability at 48 h, 1 µM was 85.2% in data set [1] and greater than 99% in data set [3]. In addition, the fold change (FC) in [2] is 7.9.

With `COc1cccc(-c2nc(Nc3ccc(CCN4CCc5cc(OC)c(OC)cc5C4)cc3)c3ccccc3n2)c1`, the viability at 48 h, 1 µM in data set [1] and in data set [3] was greater than 99% in each case. Besides, the fold change (FC) in data set [2] turned out to be 14.6.

For `COc1cc2c(cc1OC)CN(CCc1ccc(Nc3nc(-c4ccccc4OC)nc4ccccc34)cc1)CC2`, the viability at 48 h, 1 µM in [1] and in [3] was greater than 99% in each case. In [2], the fold change (FC) was found to be 10.9.

On to `COc1cc2c(cc1OC)CN(CCc1ccc(Nc3nc(-c4cccc(C)c4)nc4ccccc34)cc1)CC2`, for which the values for the viability at 48 h, 1 µM in data set [1] and in data set [3] were 92.1% and 92.9%, respectively. For the same compound, the fold change (FC) in data set [2] amounted to 8.9.

For the compound `COc1cc2c(cc1OC)CN(CCc1ccc(Nc3nc(-c4ccc5ccccc5n4)nc4ccccc34)cc1)CC2`, the viability at 48 h, 1 µM is 92.1% in [1] and greater than 99% in [3]. Moreover, the fold change (FC) in [2] came to 2.6.

Regarding `COc1cc2c(cc1OC)CN(CCc1ccc(Nc3nc(-c4ccc5c(c4)OCO5)nc4ccccc34)cc1)CC2`, the viability at 48 h, 1 µM in data set [1] stood at 89.2%; in [3] it was 91.4%. Besides, the fold change (FC) in data set [2] was determined as 15.5.

Consider `COc1cccc2c1C(=O)c1c(O)c3c(c(O)c1C2=O)C[C@@](O)(C(=O)CO)C[C@@H]3O[C@H]1C[C@H](N)[C@H](O)[C@H](C)O1` [DOXORUBICIN], for which the viability at 5 µM in [14] was determined as 96.4%; in data set [16] it was 8.8%. In [15], the “Ratio IC50” value was 144.8. For the same compound, the IC50 (usually the point on the concentration scale where inhibition reaches its midpoint) in data set [17] was 0.62 µM; in [18], 89.8 µM; in data set [19], 8.65 µM. The half-life in data set [20] was 1.6 h.

`COc1cc2c(cc1OC)CN(CCc1ccc(Nc3nc(-c4ccc(C(C)(C)C)cc4)nc4ccccc34)cc1)CC2`: the viability at 48 h, 1 µM was 91.3% in [1] and greater than 99% in data set [3]. For the same compound, the fold change (FC) in data set [2] is 1.9.

With `COc1cc2c(cc1OC)CN(CCc1ccc(Nc3nc(-c4ccc([N+](=O)[O-])cc4)nc4ccccc34)cc1)CC2`, the viability at 48 h, 1 µM in [1] was greater than 99%; in [3], 94.7%. Moreover, in data set [2], the fold change (FC) came to 3.

Values taken from ChEMBL document CHEMBL4049421, “Design, Synthesis, and Pharmacological Characterization of N-(4-(2 (6,7-Dimethoxy-3,4-dihydroisoquinolin-2(1H)yl)ethyl)phenyl)quinazolin-4-amine Derivatives: Novel Inhibitors Reversing P-Glycoprotein-Mediated Multidrug Resistance” (J Med Chem, 2017).
